ChEMBL document CHEMBL4043093, “2-Oxo-3, 4-dihydropyrimido[4, 5-d]pyrimidinyl derivatives as new irreversible pan fibroblast growth factor receptor (FGFR) inhibitors” (Eur J Med Chem, 2017)

What was measured:
[1] = target: Protein kinase C theta type (Homo sapiens) (UniProt Q04759); assay: Inhibition of wild-type human partial length PRKCQ (L350 to S706 residues) expressed in Escherichia coli BL21 assessed as residual activity at 1000 nM after 30 mins by Kinomescan method relative to control
[2] = target: Ribosomal protein S6 kinase alpha-5 (Homo sapiens) (UniProt O75582); assay: Inhibition of wild-type human partial length C-terminal RPS6KA5 kinase domain 2 (V390 to T718 residues) expressed in Escherichia coli BL21 assessed as residual activity at 1000 nM after 30 mins by Kinomescan method relative to control
[3] = target: Tyrosine-protein kinase Yes (Homo sapiens) (UniProt P07947); assay: Inhibition of wild-type human partial length YES (T257 to L543 residues) expressed in Escherichia coli BL21 assessed as residual activity at 1000 nM after 30 mins by Kinomescan method relative to control
[4] = target: Mitogen-activated protein kinase 6 (Homo sapiens) (UniProt Q16659); assay: Inhibition of wild-type human partial length ERK3 (M1 to P413 residues) expressed in Escherichia coli BL21 assessed as residual activity at 1000 nM after 30 mins by Kinomescan method relative to control
[5] = target: TGF-beta receptor type-1 (Homo sapiens) (UniProt P36897); assay: Inhibition of wild-type human partial length TGFBR1 (D179 to M503 residues) expressed in Escherichia coli BL21 assessed as residual activity at 1000 nM after 30 mins by Kinomescan method relative to control
[6] = system: Epidermal growth factor receptor (Homo sapiens), P00533 [UNDEFINED MUTATION]; assay: Inhibition of human partial length EGFR L747-S752del/P753S mutant expressed in Escherichia coli BL21 assessed as residual activity at 1000 nM after 30 mins by Kinomescan method relative to control
Method in brief: (§1)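 KINOMEscan binding panel of 456 kinases, with the test compound at a single concentration of 1 µM. Read-out is Percent Control.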

[7] = target: MAP kinase-interacting serine/threonine-protein kinase 1 (Homo sapiens) (UniProt Q9BUB5); assay: Inhibition of wild-type human full length MKNK1 (M1 to L424 residues) expressed in HEK293 cells assessed as residual activity at 1000 nM after 30 mins by Kinomescan method relative to control; assay type: cell-based
Method in brief: (§2)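 Single-concentration screen at 1 µM across a 456-kinase KINOMEscan panel. The read-out is Percent Control for each kinase.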

[8] = target: Dual specificity mitogen-activated protein kinase kinase 1 (Homo sapiens) (UniProt Q02750); assay: Inhibition of wild-type human full length MEK1 (M1 to V393 residues) expressed in HEK293 cells assessed as residual activity at 1000 nM after 30 mins by Kinomescan method relative to control; assay type: cell-based; method in brief: as §2
[9] = target: Glycogen synthase kinase-3 beta (Homo sapiens) (UniProt P49841); assay: Inhibition of wild-type human full length GSK3B (M1 to T433 residues) expressed in HEK293 cells assessed as residual activity at 1000 nM after 30 mins by Kinomescan method relative to control; assay type: cell-based; method in brief: as §2
[10] = target: Testis-specific serine/threonine-protein kinase 1 (Homo sapiens) (UniProt Q9BXA7); assay: Inhibition of wild-type human full length TSSK1B (M1 to Q367 residues) expressed in Escherichia coli BL21 assessed as residual activity at 1000 nM after 30 mins by Kinomescan method relative to control
[11] = target: Epithelial discoidin domain-containing receptor 1 (Homo sapiens) (UniProt Q08345); assay: Inhibition of wild-type human partial length DDR1 (R565 to V876 residues) expressed in Escherichia coli BL21 assessed as residual activity at 1000 nM after 30 mins by Kinomescan method relative to control
[12] = target: Serine/threonine-protein kinase 35 (Homo sapiens) (UniProt Q8TDR2); assay: Inhibition of wild-type human partial length STK35 (G182 to A534 residues) expressed in Escherichia coli BL21 assessed as residual activity at 1000 nM after 30 mins by Kinomescan method relative to control
[13] = target: Wee1-like protein kinase (Homo sapiens) (UniProt P30291); assay: Inhibition of wild-type human partial length WEE1 (M291 to K575 residues) expressed in Escherichia coli BL21 assessed as residual activity at 1000 nM after 30 mins by Kinomescan method relative to control
[14] = target: Vascular endothelial growth factor receptor 1 (Homo sapiens) (UniProt P17948); assay: Inhibition of wild-type human partial length FLT1 (R781 to F1239 residues) expressed in Escherichia coli BL21 assessed as residual activity at 1000 nM after 30 mins by Kinomescan method relative to control
[15] = system: Epidermal growth factor receptor (Homo sapiens), P00533 [UNDEFINED MUTATION]; assay: Inhibition of human partial length EGFR L747-E749del/A750P mutant expressed in Escherichia coli BL21 assessed as residual activity at 1000 nM after 30 mins by Kinomescan method relative to control; method in brief: as §1
[16] = target: Calcium/calmodulin-dependent protein kinase type 1D (Homo sapiens) (UniProt Q8IU85); assay: Inhibition of wild-type human partial length CAMK1D (M1 to K299 residues) expressed in Escherichia coli BL21 assessed as residual activity at 1000 nM after 30 mins by Kinomescan method relative to control
[17] = target: Serine/threonine-protein kinase ICK (Homo sapiens) (UniProt Q9UPZ9); assay: Inhibition of wild-type human partial length ICK (M1 to P314 residues) expressed in HEK293 cells assessed as residual activity at 1000 nM after 30 mins by Kinomescan method relative to control; assay type: cell-based
[18] = target: Protein-tyrosine kinase 2-beta (Homo sapiens) (UniProt Q14289); assay: Inhibition of wild-type human full length PYK2 (M1 to E967 residues) expressed in Escherichia coli BL21 assessed as residual activity at 1000 nM after 30 mins by Kinomescan method relative to control
Method in brief: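 Single-concentration screen at 1 µM against a 456-kinase panel (KINOMEscan). Read-out is Percent Control for each kinase. Across the 403 non-mutant kinases, an S(35) selectivity score was derived as the fraction of kinases with Percent Control < 35.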

[19] = target: Casein kinase I isoform gamma-1 (Homo sapiens) (UniProt Q9HCP0); assay: Inhibition of wild-type human partial length CSNK1G1 (T15 to S353 residues) expressed in Escherichia coli BL21 assessed as residual activity at 1000 nM after 30 mins by Kinomescan method relative to control
[20] = system: Epidermal growth factor receptor (Homo sapiens), P00533 [UNDEFINED MUTATION]; assay: Inhibition of human partial length EGFR S752-I759del mutant expressed in Escherichia coli BL21 assessed as residual activity at 1000 nM after 30 mins by Kinomescan method relative to control; method in brief: as §1
[21] = target: Activin receptor type-1-like (Homo sapiens) (UniProt P37023); assay: Inhibition of wild-type human ACVRL1 (L164 to Q503 residues) expressed in Escherichia coli BL21 assessed as residual activity at 1000 nM after 30 mins by Kinomescan method relative to control
Method in brief: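 Single-point screen at a fixed 1 µM, run within a 456-kinase DiscoveRx KINOMEscan panel. Each kinase's read-out is Percent Control, i.e. signal relative to a control without compound. Hits were scored by a Percent Control < 35 cut-off, and an S(35) selectivity score was calculated across the non-mutant kinases.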

Epidermal growth factor receptor (Homo sapiens), P00533 [UNDEFINED MUTATION], sequence (P00533 whole entry, looked up, stated change not applied, the tested form may be a part): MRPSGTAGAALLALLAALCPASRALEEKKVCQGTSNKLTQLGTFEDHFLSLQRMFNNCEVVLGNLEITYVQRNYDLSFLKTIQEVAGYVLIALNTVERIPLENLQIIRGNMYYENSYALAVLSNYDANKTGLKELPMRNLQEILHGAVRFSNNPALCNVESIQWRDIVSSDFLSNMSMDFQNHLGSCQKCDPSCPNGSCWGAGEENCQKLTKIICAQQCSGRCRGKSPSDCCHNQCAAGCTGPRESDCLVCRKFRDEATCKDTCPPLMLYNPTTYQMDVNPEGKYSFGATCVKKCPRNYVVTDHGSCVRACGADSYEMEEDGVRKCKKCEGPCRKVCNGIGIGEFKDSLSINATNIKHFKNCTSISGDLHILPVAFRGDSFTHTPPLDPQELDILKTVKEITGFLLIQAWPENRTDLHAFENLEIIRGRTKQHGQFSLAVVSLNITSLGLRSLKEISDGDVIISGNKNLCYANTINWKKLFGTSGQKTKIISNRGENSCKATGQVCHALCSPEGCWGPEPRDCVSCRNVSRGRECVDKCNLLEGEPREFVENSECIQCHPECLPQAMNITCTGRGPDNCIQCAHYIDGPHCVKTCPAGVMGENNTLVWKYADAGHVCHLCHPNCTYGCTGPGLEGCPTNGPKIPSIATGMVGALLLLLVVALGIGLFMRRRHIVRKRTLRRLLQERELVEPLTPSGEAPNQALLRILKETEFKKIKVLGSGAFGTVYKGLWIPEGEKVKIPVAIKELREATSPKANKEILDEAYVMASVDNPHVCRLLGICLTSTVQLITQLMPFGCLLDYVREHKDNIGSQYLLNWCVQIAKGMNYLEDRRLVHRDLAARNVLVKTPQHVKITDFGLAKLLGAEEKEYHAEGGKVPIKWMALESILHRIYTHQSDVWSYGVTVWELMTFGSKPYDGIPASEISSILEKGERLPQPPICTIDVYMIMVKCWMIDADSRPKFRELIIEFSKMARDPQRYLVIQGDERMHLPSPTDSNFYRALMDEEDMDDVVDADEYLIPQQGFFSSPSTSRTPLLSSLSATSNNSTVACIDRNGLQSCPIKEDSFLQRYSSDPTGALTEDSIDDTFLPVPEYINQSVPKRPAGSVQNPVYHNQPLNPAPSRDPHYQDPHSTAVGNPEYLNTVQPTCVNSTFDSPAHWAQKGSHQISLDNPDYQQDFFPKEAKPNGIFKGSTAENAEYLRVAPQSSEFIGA
TGF-beta receptor type-1 (Homo sapiens), sequence (P36897 whole entry, the tested form may be a part): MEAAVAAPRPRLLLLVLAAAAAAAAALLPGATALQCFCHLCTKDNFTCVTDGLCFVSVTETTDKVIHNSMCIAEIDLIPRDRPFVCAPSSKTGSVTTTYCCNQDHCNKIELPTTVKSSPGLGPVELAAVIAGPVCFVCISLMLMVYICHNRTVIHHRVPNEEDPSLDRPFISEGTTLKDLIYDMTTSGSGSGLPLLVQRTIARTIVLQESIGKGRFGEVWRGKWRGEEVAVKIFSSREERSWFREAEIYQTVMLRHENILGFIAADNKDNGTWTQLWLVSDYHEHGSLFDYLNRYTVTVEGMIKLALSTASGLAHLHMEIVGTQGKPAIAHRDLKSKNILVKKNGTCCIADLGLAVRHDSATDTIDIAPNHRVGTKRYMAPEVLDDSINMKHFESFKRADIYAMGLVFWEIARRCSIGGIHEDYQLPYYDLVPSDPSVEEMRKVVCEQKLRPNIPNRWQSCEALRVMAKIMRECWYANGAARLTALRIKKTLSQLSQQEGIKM
Calcium/calmodulin-dependent protein kinase type 1D (Homo sapiens), sequence (Q8IU85 whole entry, looked up, the tested form may be a part): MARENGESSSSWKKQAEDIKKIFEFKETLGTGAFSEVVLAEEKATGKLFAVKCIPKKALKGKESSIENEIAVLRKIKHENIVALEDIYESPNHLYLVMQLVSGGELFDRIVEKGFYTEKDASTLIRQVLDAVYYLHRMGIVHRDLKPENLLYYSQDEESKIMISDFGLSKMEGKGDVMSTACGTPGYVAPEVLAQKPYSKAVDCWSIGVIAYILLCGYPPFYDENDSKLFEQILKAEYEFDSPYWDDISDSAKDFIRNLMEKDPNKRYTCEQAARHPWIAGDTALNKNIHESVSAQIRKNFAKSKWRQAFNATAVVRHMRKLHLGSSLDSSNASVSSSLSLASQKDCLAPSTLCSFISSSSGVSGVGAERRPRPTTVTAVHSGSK
Tyrosine-protein kinase Yes (Homo sapiens), sequence (P07947 2-543 limits assumed): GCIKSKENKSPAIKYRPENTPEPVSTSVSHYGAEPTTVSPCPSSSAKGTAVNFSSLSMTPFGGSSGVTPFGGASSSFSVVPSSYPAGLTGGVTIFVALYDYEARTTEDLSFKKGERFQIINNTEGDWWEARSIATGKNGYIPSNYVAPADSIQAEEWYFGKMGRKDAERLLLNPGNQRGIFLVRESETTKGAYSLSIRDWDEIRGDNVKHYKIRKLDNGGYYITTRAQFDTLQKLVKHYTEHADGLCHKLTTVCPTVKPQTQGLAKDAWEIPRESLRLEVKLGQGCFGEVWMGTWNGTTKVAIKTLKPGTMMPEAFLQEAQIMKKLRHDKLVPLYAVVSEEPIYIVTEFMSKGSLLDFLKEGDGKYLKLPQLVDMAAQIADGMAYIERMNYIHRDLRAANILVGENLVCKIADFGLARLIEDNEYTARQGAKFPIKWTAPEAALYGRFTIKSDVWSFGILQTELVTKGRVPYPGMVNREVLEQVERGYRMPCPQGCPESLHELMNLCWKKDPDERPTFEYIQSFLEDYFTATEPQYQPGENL
Protein kinase C theta type (Homo sapiens), sequence (Q04759 whole entry, looked up, the tested form may be a part): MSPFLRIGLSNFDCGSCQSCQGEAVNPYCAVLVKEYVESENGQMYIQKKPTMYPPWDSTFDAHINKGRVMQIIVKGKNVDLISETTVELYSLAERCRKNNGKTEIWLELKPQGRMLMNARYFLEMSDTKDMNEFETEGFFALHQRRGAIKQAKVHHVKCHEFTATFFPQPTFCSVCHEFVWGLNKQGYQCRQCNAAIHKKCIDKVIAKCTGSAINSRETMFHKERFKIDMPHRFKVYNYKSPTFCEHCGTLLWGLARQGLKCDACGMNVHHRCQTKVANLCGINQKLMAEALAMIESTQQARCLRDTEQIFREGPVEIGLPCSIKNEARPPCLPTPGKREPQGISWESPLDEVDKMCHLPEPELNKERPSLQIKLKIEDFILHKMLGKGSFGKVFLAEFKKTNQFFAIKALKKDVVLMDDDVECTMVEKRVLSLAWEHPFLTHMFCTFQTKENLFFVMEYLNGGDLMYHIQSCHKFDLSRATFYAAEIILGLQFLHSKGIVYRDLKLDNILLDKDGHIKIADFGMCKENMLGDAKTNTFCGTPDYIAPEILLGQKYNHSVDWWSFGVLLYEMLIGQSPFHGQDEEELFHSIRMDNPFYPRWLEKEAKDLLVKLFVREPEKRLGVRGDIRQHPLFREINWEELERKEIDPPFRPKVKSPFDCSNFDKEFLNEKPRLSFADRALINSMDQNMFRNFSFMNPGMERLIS
Casein kinase I isoform gamma-1 (Homo sapiens), sequence (Q9HCP0 whole entry, looked up, the tested form may be a part, canonical isoform): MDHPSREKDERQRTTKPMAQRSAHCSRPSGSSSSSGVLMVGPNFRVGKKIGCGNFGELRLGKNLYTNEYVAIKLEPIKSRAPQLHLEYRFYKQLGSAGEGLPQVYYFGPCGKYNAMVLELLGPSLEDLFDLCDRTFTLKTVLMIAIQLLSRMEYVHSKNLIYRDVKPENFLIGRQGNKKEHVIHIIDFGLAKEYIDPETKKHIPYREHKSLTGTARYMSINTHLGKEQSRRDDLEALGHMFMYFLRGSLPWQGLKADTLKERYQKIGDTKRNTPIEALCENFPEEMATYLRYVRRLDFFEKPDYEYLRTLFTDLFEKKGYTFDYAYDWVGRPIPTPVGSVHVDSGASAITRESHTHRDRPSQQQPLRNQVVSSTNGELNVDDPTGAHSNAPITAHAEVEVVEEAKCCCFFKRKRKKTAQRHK
Serine/threonine-protein kinase ICK (Homo sapiens), sequence (Q9UPZ9 whole entry, the tested form may be a part): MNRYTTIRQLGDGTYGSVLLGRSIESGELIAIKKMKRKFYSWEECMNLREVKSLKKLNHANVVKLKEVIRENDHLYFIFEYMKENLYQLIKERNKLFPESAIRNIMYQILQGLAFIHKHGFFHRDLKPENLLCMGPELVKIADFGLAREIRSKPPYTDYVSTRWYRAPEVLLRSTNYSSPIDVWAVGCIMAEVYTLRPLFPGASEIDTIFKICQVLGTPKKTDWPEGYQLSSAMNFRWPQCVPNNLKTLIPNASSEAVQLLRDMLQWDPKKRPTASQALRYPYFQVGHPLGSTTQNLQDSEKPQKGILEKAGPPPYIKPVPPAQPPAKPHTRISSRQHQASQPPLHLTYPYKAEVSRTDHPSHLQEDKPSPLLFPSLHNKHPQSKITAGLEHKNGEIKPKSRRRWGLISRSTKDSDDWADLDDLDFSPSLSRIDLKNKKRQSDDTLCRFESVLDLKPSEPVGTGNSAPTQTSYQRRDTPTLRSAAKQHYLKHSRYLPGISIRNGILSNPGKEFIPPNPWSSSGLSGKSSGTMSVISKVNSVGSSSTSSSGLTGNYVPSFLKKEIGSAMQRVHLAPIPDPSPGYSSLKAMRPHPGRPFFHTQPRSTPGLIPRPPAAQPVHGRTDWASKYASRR
Wee1-like protein kinase (Homo sapiens), sequence (P30291 whole entry, looked up, the tested form may be a part): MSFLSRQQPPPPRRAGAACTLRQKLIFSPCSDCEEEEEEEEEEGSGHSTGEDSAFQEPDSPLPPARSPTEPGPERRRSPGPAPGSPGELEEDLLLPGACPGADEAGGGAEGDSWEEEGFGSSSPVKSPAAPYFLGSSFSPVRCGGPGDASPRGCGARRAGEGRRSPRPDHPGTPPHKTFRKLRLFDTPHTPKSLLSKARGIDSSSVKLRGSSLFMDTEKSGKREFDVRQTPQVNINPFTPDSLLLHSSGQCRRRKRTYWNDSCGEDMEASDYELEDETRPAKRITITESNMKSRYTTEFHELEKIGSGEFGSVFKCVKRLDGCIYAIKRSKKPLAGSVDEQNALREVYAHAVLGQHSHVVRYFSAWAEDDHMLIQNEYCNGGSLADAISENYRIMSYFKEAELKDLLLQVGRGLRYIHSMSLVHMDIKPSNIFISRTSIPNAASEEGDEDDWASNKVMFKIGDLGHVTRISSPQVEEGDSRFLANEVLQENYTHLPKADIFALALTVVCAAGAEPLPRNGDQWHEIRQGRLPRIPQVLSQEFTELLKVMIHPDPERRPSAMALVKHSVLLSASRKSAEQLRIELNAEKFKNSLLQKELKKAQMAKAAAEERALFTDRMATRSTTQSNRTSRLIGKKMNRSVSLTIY

COc1cc(OC)c(Cl)c(N2Cc3cnc(Nc4ccc(F)cc4)nc3N(C3CCN(C(=O)/C=C/CN(C)C)CC3)C2=O)c1Cl
Activity [1]: 100%
Activity [2]: 100%
Activity [3]: 34%
Activity [4]: 100%
Activity [5]: 95%
Activity [6]: 100%
Activity [7]: 88%
Activity [8]: 100%
Activity [9]: 100%
Activity [10]: 89%
Activity [11]: 7%
Activity [12]: 100%
Activity [13]: 100%
Activity [14]: 5.6%
Activity [15]: 96%
Activity [16]: 87%
Activity [17]: 100%
Activity [18]: 91%
Activity [19]: 82%
Activity [20]: 71%
Activity [21]: 100%
